Test results from ChEMBL document CHEMBL4043093, “2-Oxo-3, 4-dihydropyrimido[4, 5-d]pyrimidinyl derivatives as new irreversible pan fibroblast growth factor receptor (FGFR) inhibitors” (Eur J Med Chem, 2017).

Experiments:
[1] = target: Cyclin-dependent kinase 14 (Homo sapiens) (UniProt O94921); assay: Inhibition of wild-type human full length PFTK1 (M1 to H451 residues) expressed in Escherichia coli BL21 assessed as residual activity at 1000 nM after 30 mins by Kinomescan method relative to control
In short: (§1)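 Single-concentration screen at 1 µM across a 456-kinase KINOMEscan panel. The read-out is Percent Control for each kinase.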

[2] = target: Ephrin type-B receptor 4 (Homo sapiens) (UniProt P54760); assay: Inhibition of wild-type human partial length EPHB4 (H585 to G892 residues) expressed in Escherichia coli BL21 assessed as residual activity at 1000 nM after 30 mins by Kinomescan method relative to control
[3] = target: NT-3 growth factor receptor (Homo sapiens) (UniProt Q16288); assay: Inhibition of wild-type human partial length TRKC (Q531 to G825 residues) expressed in HEK293 cells assessed as residual activity at 1000 nM after 30 mins by Kinomescan method relative to control; type: cell-based
Chain of NT-3 growth factor receptor (Homo sapiens) (Q16288 32-839 limits assumed): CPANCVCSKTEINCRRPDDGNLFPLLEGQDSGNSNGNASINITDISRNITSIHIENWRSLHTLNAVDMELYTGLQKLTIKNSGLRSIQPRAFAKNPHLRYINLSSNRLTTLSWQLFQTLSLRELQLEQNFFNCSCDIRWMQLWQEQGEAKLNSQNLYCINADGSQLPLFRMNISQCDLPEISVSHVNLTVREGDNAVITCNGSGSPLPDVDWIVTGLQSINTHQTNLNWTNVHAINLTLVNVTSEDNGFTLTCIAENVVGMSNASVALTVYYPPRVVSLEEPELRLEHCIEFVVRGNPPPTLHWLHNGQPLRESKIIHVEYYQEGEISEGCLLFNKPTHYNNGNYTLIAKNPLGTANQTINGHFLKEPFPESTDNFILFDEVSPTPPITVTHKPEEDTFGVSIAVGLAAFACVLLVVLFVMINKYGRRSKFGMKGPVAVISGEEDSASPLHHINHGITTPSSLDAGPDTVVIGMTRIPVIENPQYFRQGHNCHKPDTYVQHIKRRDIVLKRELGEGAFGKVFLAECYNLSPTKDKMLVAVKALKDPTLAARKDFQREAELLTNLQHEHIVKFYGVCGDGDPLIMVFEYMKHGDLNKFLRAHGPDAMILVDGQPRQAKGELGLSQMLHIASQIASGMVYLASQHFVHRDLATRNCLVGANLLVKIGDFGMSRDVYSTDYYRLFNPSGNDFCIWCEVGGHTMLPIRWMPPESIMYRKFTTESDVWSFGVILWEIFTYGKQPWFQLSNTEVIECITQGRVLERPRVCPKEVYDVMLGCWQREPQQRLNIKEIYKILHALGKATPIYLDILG

[4] = target: Wee1-like protein kinase 2 (Homo sapiens) (UniProt P0C1S8); assay: Inhibition of wild-type human partial length WEE2 (M204 to K492 residues) expressed in Escherichia coli BL21 assessed as residual activity at 1000 nM after 30 mins by Kinomescan method relative to control
Chain of Wee1-like protein kinase 2 (Homo sapiens) (P0C1S8 whole entry, looked up, the tested form may be a part): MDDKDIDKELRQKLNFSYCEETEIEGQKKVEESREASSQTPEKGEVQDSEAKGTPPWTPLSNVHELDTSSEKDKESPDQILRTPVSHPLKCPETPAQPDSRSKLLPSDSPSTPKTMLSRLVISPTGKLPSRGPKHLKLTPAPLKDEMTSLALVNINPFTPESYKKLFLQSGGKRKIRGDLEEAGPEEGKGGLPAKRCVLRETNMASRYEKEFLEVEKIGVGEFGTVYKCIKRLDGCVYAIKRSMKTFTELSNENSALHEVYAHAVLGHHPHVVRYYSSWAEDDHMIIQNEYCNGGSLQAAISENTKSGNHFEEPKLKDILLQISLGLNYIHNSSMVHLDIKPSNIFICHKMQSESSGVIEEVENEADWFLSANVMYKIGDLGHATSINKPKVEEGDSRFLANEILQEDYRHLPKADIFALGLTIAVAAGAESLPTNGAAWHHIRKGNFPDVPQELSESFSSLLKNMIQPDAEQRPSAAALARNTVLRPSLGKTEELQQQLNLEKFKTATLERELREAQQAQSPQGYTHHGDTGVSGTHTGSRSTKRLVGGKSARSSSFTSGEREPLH

[5] = target: Mitogen-activated protein kinase kinase kinase 7 (Homo sapiens) (UniProt O43318); assay: Inhibition of wild-type human partial length TAK1 (M1 to Q303 residues) expressed in HEK293 cells assessed as residual activity at 1000 nM after 30 mins by Kinomescan method relative to control; type: cell-based
[6] = target: Interferon-induced, double-stranded RNA-activated protein kinase (Homo sapiens) (UniProt P19525); assay: Inhibition of wild-type human partial length PRKR (F247 to C551 residues) expressed in Escherichia coli BL21 assessed as residual activity at 1000 nM after 30 mins by Kinomescan method relative to control
[7] = target: Phosphatidylinositol 3-kinase catalytic subunit type 3 (Homo sapiens) (UniProt Q8NEB9); assay: Inhibition of wild-type human partial length VPS34 (S282 to H879 residues) expressed in HEK293 cells assessed as residual activity at 1000 nM after 30 mins by Kinomescan method relative to control; type: cell-based
[8] = target: Tyrosine-protein kinase Fes/Fps (Homo sapiens) (UniProt P07332); assay: Inhibition of wild-type human partial length FES (I527 to R822 residues) expressed in Escherichia coli BL21 assessed as residual activity at 1000 nM after 30 mins by Kinomescan method relative to control
Chain of Tyrosine-protein kinase Fes/Fps (Homo sapiens) (P07332 whole entry, the tested form may be a part): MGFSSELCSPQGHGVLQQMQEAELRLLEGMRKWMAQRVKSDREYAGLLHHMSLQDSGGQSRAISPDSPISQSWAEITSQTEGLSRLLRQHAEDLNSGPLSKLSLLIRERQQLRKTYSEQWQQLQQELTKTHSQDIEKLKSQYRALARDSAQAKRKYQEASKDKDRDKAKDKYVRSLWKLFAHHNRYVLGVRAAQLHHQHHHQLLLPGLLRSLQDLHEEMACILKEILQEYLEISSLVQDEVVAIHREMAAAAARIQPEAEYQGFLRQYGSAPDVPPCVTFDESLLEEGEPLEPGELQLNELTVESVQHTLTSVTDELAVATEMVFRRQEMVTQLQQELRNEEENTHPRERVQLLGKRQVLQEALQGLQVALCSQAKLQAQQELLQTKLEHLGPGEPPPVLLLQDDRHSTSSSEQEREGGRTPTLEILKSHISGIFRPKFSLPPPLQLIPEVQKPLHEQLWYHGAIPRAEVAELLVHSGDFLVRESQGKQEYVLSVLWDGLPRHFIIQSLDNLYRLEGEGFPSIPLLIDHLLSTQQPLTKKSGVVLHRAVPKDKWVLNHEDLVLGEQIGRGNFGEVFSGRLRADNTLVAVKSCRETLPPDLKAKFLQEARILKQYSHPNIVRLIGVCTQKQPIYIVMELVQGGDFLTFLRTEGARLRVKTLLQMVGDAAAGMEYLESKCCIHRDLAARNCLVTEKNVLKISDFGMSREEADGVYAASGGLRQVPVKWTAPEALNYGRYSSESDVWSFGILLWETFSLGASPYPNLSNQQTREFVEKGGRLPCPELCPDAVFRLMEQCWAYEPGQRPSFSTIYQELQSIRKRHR

[9] = test system: SW780; assay: Antiproliferative activity against human FGFR3-amplified SW780 cells after 5 days by SRB assay; conditions: SW780, 120 h
[10] = test system: Tyrosine-protein kinase ABL1 (Homo sapiens), P00519 [F317I]; assay: Inhibition of human phosphorylated ABL1 F317I mutant (S229 to K512 residues) expressed in HEK293 cells assessed as residual activity at 1000 nM after 30 mins by Kinomescan method relative to control; type: cell-based
In short: (§2)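 Single-point screen at a fixed 1 µM, run within a 456-kinase DiscoveRx KINOMEscan panel. Each kinase's read-out is Percent Control, i.e. signal relative to a control without compound. Hits were scored by a Percent Control < 35 cut-off, and an S(35) selectivity score was calculated across the non-mutant kinases.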

[11] = target: Cyclin-dependent kinase-like 2 (Homo sapiens) (UniProt Q92772); assay: Inhibition of wild-type human partial length CDKL2 (M1 to D327 residues) expressed in Escherichia coli BL21 assessed as residual activity at 1000 nM after 30 mins by Kinomescan method relative to control
Chain of Cyclin-dependent kinase-like 2 (Homo sapiens) (Q92772 whole entry, the tested form may be a part): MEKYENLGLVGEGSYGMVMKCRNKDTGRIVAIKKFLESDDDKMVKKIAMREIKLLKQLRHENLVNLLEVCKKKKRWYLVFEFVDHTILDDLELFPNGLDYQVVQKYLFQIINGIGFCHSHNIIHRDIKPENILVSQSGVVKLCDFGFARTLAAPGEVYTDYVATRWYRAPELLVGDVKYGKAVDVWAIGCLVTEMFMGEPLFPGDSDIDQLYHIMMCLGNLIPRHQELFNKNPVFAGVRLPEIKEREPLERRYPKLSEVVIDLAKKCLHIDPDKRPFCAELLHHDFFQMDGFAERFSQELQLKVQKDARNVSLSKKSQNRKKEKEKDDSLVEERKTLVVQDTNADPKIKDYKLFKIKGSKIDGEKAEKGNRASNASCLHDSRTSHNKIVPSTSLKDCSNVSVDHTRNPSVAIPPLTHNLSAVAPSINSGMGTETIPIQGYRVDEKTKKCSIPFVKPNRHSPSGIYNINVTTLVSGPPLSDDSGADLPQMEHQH

[12] = target: MAP/microtubule affinity-regulating kinase 3 (Homo sapiens) (UniProt P27448); assay: Inhibition of wild-type human full length MARK3 (M1 to L729 residues) expressed in Escherichia coli BL21 assessed as residual activity at 1000 nM after 30 mins by Kinomescan method relative to control; in short: as §1
[13] = target: Serine/threonine-protein kinase RIO3 (Homo sapiens) (UniProt O14730); assay: Inhibition of wild-type human full length RIOK3 (M1 to E519 residues) expressed in Escherichia coli BL21 assessed as residual activity at 1000 nM after 30 mins by Kinomescan method relative to control
[14] = test system: Epidermal growth factor receptor (Homo sapiens), P00533 [UNDEFINED MUTATION]; assay: Inhibition of human partial length EGFR L747-T751del/Sins mutant expressed in Escherichia coli BL21 assessed as residual activity at 1000 nM after 30 mins by Kinomescan method relative to control
In short: (§3)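 KINOMEscan binding panel of 456 kinases, with the test compound at a single concentration of 1 µM. Read-out is Percent Control.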

[15] = test system: Epidermal growth factor receptor (Homo sapiens), P00533 [T790M]; assay: Inhibition of human partial length EGFR T790M mutant (R669 to G1022 residues) expressed in HEK293 cells assessed as residual activity at 1000 nM after 30 mins by Kinomescan method relative to control; type: cell-based; in short: as §3
[16] = target: Mitogen-activated protein kinase 4 (Homo sapiens) (UniProt P31152); assay: Inhibition of wild-type human partial length ERK4 (M1 to L365 residues) expressed in Escherichia coli BL21 assessed as residual activity at 1000 nM after 30 mins by Kinomescan method relative to control
[17] = target: Ribosomal protein S6 kinase alpha-5 (Homo sapiens) (UniProt O75582); assay: Inhibition of wild-type human partial length C-terminal RPS6KA5 kinase domain 2 (V390 to T718 residues) expressed in Escherichia coli BL21 assessed as residual activity at 1000 nM after 30 mins by Kinomescan method relative to control
Chain of Ribosomal protein S6 kinase alpha-5 (Homo sapiens) (O75582 whole entry, looked up, the tested form may be a part): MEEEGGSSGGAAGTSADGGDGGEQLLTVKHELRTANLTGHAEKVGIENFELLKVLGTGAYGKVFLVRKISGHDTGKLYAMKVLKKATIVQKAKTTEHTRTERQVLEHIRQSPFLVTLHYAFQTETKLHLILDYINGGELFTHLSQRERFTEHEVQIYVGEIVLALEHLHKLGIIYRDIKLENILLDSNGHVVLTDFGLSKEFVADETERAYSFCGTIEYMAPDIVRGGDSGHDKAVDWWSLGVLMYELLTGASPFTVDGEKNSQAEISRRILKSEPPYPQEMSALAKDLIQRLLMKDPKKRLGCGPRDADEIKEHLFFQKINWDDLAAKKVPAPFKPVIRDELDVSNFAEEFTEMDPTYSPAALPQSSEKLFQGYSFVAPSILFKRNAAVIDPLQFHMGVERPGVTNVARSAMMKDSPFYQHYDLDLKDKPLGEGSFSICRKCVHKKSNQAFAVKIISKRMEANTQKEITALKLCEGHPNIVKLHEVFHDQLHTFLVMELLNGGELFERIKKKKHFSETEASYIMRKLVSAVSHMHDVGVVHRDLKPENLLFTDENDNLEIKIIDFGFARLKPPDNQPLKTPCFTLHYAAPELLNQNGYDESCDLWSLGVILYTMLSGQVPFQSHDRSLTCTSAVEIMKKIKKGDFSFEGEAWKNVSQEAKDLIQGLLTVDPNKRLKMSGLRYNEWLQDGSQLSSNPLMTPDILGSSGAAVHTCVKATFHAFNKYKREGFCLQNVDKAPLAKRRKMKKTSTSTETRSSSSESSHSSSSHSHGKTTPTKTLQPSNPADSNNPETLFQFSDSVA

[18] = target: Tyrosine-protein kinase JAK3 (Homo sapiens) (UniProt P52333); assay: Inhibition of wild-type human partial length JAK3 JH1 catalytic domain (I781 to S1124 residues) expressed in HEK293 cells assessed as residual activity at 1000 nM after 30 mins by Kinomescan method relative to control; type: cell-based
[19] = target: Inhibitor of nuclear factor kappa-B kinase subunit alpha (Homo sapiens) (UniProt O15111); assay: Inhibition of wild-type human full length IKK-alpha (M1 to E745 residues) expressed in HEK293 cells assessed as residual activity at 1000 nM after 30 mins by Kinomescan method relative to control; type: cell-based; in short: as §1
Chain of Inhibitor of nuclear factor kappa-B kinase subunit alpha (Homo sapiens) (O15111 whole entry, the tested form may be a part): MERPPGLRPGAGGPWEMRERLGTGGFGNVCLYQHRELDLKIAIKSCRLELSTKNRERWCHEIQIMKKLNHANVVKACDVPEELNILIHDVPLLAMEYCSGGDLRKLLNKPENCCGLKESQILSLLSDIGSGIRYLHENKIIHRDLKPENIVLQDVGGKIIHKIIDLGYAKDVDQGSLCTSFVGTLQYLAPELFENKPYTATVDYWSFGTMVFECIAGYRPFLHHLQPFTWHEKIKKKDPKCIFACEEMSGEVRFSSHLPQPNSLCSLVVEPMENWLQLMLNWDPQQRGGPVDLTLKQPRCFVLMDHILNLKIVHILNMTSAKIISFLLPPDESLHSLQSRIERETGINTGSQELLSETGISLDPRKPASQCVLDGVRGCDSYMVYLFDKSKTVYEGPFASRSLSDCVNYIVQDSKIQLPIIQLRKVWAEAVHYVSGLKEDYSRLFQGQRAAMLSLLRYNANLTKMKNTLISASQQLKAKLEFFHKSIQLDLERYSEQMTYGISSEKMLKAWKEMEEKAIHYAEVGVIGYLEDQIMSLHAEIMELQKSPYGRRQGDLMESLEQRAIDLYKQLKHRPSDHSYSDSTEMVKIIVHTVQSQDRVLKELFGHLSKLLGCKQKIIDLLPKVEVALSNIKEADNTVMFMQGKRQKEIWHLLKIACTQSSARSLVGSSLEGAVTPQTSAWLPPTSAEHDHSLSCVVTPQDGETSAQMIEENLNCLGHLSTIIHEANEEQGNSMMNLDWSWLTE

[20] = target: Cytoplasmic tyrosine-protein kinase BMX (Homo sapiens) (UniProt P51813); assay: Inhibition of wild-type human full length BMX (M1 to H675 residues) expressed in Escherichia coli BL21 assessed as residual activity at 1000 nM after 30 mins by Kinomescan method relative to control; in short: as §2
Chain of Cytoplasmic tyrosine-protein kinase BMX (Homo sapiens) (P51813 whole entry, the tested form may be a part): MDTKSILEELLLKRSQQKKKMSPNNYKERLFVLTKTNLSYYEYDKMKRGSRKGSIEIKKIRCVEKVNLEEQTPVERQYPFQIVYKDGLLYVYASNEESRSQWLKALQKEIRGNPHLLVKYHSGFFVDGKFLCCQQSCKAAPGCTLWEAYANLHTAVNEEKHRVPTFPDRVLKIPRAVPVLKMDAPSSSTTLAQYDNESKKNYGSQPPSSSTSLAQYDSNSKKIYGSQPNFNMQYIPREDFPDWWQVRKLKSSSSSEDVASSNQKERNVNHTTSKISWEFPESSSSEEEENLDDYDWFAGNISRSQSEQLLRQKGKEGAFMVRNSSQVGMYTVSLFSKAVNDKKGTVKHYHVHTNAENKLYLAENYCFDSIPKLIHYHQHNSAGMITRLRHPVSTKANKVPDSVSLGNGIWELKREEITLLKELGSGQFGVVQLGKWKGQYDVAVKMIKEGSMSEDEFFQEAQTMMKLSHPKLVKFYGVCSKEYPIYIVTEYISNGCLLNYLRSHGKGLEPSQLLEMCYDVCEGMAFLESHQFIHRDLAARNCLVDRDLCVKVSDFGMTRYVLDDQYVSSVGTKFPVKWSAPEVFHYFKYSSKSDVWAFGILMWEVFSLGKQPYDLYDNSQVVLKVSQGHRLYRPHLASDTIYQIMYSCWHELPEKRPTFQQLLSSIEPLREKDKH

[21] = target: Peripheral plasma membrane protein CASK (Homo sapiens) (UniProt O14936); assay: Inhibition of wild-type human partial length CASK (M1 to H315 residues) expressed in HEK293 cells assessed as residual activity at 1000 nM after 30 mins by Kinomescan method relative to control; type: cell-based
[22] = target: Receptor tyrosine-protein kinase erbB-4 (Homo sapiens) (UniProt Q15303); assay: Inhibition of wild-type human partial length ERBB4 (L690 to K994 residues) expressed in Escherichia coli BL21 assessed as residual activity at 1000 nM after 30 mins by Kinomescan method relative to control

Question: Which results are given for COc1cc(OC)c(Cl)c(N2Cc3cnc(Nc4ccc(F)cc4)nc3N(C3CCN(C(=O)/C=C/CN(C)C)CC3)C2=O)c1Cl?
Answer: Activity [1]: 92%; Activity [2]: 100%; Activity [3]: 100%; Activity [4]: 99%; Activity [5]: 100%; Activity [6]: 76%; Activity [7]: 100%; Activity [8]: 40%; IC50 [9]: 16.1 nM; Activity [10]: 99%; Activity [11]: 96%; Activity [12]: 99%; Activity [13]: 97%; Activity [14]: 95%; Activity [15]: 94%; Activity [16]: 94%; Activity [17]: 100%; Activity [18]: 98%; Activity [19]: 95%; Activity [20]: 99%; Activity [21]: 96%; Activity [22]: 98%
